Test results: ChEMBL document CHEMBL4138167, “Cytotoxicity, Hemolytic Toxicity, and Mechanism of Action of Pulsatilla Saponin D and Its Synthetic Derivatives” (J Nat Prod, 2018)
The source made the active and inactive calls. The rule behind the calls is not given here.

Key:
A549 [1] = test: Cytotoxicity against human A549 cells after 72 hrs by sulforhodamine B assay; assay type: functional, cell-based; conditions: for IC50: A549, 72 h
MDA-MB-231 = test: Cytotoxicity against human MDA-MB-231 cells after 72 hrs by sulforhodamine B assay; assay type: functional, cell-based; conditions: for IC50: MDA-MB-231, 72 h
KB = test: Cytotoxicity against human KB cells after 72 hrs by sulforhodamine B assay; assay type: functional, cell-based
[2] = (§1) Cytotoxicity against human KBVIN cells after 72 hrs by sulforhodamine B assay; assay type: functional, cell-based
MCF7 = test: Cytotoxicity against human MCF7 cells after 72 hrs by sulforhodamine B assay; assay type: functional, cell-based; conditions: for IC50: MCF7, 72 h
A549 [3] = test: Cytotoxicity against human A549 cells after 48 hrs by MTT assay; assay type: functional, cell-based; conditions: A549, 48 h
[4] = Hemolytic activity against New Zealand rabbit erythrocytes measured after 60 mins; assay type: ADME, cell-based, Oryctolagus cuniculus, Erythrocyte; conditions: read-out: HD50
Procedure, shortened: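 Nonheparinized rabbit blood; erythrocytes washed three times in PBS pH 7.4, 10% suspension; compounds from 10 mM DMSO stock diluted in PBS to 5-500 μM; 100 μL suspension plus 1 mL sample, 37 °C 60 min with periodic stirring; centrifuged, supernatant A540; distilled water = 100% hemolysis, PBS blank subtracted; triplicate; HD50 = concentration giving 50% maximal hemolysis.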

Homo sapiens = species: Homo sapiens; test: as §1; assay type: functional, cell-based
A549 [5] = test: Cell cycle arrest in human A549 cells assessed as accumulation at G1-phase at 2 uM after 24 hrs by propidium iodide staining based flow cytometric analysis (reference value: 46.6%); assay type: functional
A549 [6] = test: Cell cycle arrest in human A549 cells assessed as accumulation at G1-phase at 4 uM after 24 hrs by propidium iodide staining based flow cytometric analysis (reference value: 46.6%); assay type: functional
A549 [7] = test: Cell cycle arrest in human A549 cells assessed as accumulation at G1-phase at 8 uM after 24 hrs by propidium iodide staining based flow cytometric analysis (reference value: 46.6%); assay type: functional
A549 [8] = test: Induction of apoptosis in human A549 cells assessed as early apoptotic cells at 2 uM after 24 hrs by Annexin-V-FITC/propidium iodide staining based flow cytometric method (reference value: 1.43%); assay type: functional
A549 [9] = test: Induction of apoptosis in human A549 cells assessed as early apoptotic cells at 4 uM after 24 hrs by Annexin-V-FITC/propidium iodide staining based flow cytometric method (reference value: 1.43%); assay type: functional
A549 [10] = test: Induction of apoptosis in human A549 cells assessed as early apoptotic cells at 8 uM after 24 hrs by Annexin-V-FITC/propidium iodide staining based flow cytometric method (reference value: 1.43%); assay type: functional
A549 [11] = test: Induction of apoptosis in human A549 cells assessed as late apoptotic cells at 2 uM after 24 hrs by Annexin-V-FITC/propidium iodide staining based flow cytometric method (reference value: 2.97%); assay type: functional
A549 [12] = test: Induction of apoptosis in human A549 cells assessed as late apoptotic cells at 4 uM after 24 hrs by Annexin-V-FITC/propidium iodide staining based flow cytometric method (reference value: 2.97%); assay type: functional
A549 [13] = test: Induction of apoptosis in human A549 cells assessed as late apoptotic cells at 8 uM after 24 hrs by Annexin-V-FITC/propidium iodide staining based flow cytometric method (reference value: 2.97%); assay type: functional
A549 [14] = test: Induction of apoptosis in human A549 cells assessed as increase in cleaved PARP level at 2 to 8 uM by Western blot analysis; assay type: functional, cell-based
Procedure, shortened: (§2)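 A549 cells exposed 24 h; lysed in Tris-Cl pH 6.8/4% SDS/glycerol/β-mercaptoethanol/PMSF/aprotinin buffer, cleared 12000g 15 min 4 °C, protein by BCA; 10-15% SDS-PAGE, PVDF transfer, primary antibodies overnight 4 °C, HRP secondaries, ECL detection; Lam A as loading control.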

A549 [15] = test: Induction of apoptosis in human A549 cells assessed as reduction in procaspase-3 level at 2 to 8 uM by Western blot analysis; assay type: functional, cell-based; procedure, shortened: as §2
A549 [16] = test: Induction of apoptosis in human A549 cells assessed as reduction in procaspase-9 level at 2 to 8 uM by Western blot analysis; assay type: functional, cell-based; procedure, shortened: as §2
A549 [17] = test: Induction of apoptosis in human A549 cells assessed as reduction in procaspase-8 level at 2 to 8 uM by Western blot analysis; assay type: functional, cell-based; procedure, shortened: as §2

Compound | IC50 (A549 [1]) [µM] | IC50 (MDA-MB-231) [µM] | IC50 (KB) [µM] | IC50 [2] [µM] | IC50 (MCF7) [µM] | IC50 (A549 [3]) [µM] | HC50 at 1 h [4] [µM] | further results
CC1(C)CC[C@]2(C(=O)NCC(=O)O)CC[C@]3(C)C(=CC[C@@H]4[C@@]5(C)CC[C@H](O)[C@@](C)(CO)[C@@H]5CC[C@]43C)[C@@H]2C1 | > 10 | > 10 | > 10 | > 10 | > 10 |  |  | 
CC(=O)O[C@H]1C(=O)[C@@]2(C)[C@H]([C@H](OC(=O)c3ccccc3)[C@]3(O)C[C@H](OC(=O)[C@H](O)[C@@H](NC(=O)c4ccccc4)c4ccccc4)C(C)=C1C3(C)C)[C@]1(OC(C)=O)CO[C@@H]1C[C@@H]2O [PACLITAXEL] |  |  |  | 1.86 |  |  |  | 
C[C@@H]1O[C@@H](O[C@H]2[C@H](O[C@H]3CC[C@@]4(C)[C@@H](CC[C@]5(C)[C@@H]4C(=O)C=C4[C@@H]6CC(C)(C)CC[C@]6(C(=O)O)CC[C@]45C)[C@]3(C)CO)OC[C@H](O[C@@H]3O[C@H](CO)[C@@H](O)[C@H](O)[C@H]3O)[C@@H]2O)[C@H](O)[C@H](O)[C@H]1O |  |  |  |  |  | > 10 | 239 | 
CCOC(=O)CNC(=O)[C@]12CCC(C)(C)C[C@H]1C1=CC[C@@H]3[C@@]4(C)CC[C@H](OC(C)=O)[C@@](C)(COC(C)=O)[C@@H]4CC[C@@]3(C)[C@]1(C)CC2 | 4.6 | 5.5 | 4.2 | 4.9 | 7.7 |  |  | 
C[C@@H]1O[C@@H](O[C@H]2[C@H](O[C@H]3CC[C@@]4(C)[C@@H](CC[C@]5(C)[C@@H]4C(=O)C=C4[C@@H]6CC(C)(C)CC[C@]6(C(=O)NCC(=O)O)CC[C@]45C)[C@]3(C)CO)OC[C@H](O[C@@H]3O[C@H](CO)[C@@H](O)[C@H](O)[C@H]3O)[C@@H]2O)[C@H](O)[C@H](O)[C@H]1O |  |  |  |  |  | > 10 |  | 
C[C@@H]1O[C@@H](O[C@H]2[C@H](O[C@H]3CC[C@@]4(C)[C@@H](CC[C@]5(C)[C@@H]4CC(=O)[C@@H]4[C@@H]6CC(C)(C)CC[C@]6(C(=O)O)CC[C@]45C)[C@]3(C)CO)OC[C@H](O[C@@H]3O[C@H](CO)[C@@H](O)[C@H](O)[C@H]3O)[C@@H]2O)[C@H](O)[C@H](O)[C@H]1O |  |  |  |  |  | > 10 | 73.1 | 
CCOC(=O)CCCNC(=O)[C@]12CCC(C)(C)C[C@H]1C1=CC[C@@H]3[C@@]4(C)CC[C@H](OC(C)=O)[C@@](C)(COC(C)=O)[C@@H]4CC[C@@]3(C)[C@]1(C)CC2 | 2.8 |  | 3.6 | 5.1 | 8.6 |  | > 500 | Activity (A549 [1]): Dose-dependent effect; Activity (MDA-MB-231): Dose-dependent effect; Activity (KB): Dose-dependent effect; Activity (Homo sapiens): Dose-dependent effect; Activity (MCF7): Dose-dependent effect; Activity (A549 [5]): 53.4%; Activity (A549 [6]): 61.1%; Activity (A549 [7]): 68.4%; Activity (A549 [8]): 14.8%; Activity (A549 [9]): 26.5%; Activity (A549 [10]): 30.3%; Activity (A549 [11]): 3.8%; Activity (A549 [12]): 4.4%; Activity (A549 [13]): 4.87%; Activity (A549 [14]): Active; Activity (A549 [15]): Active; Activity (A549 [16]): Active; Activity (A549 [17]): Active
CCOC(=O)CCCCCNC(=O)[C@]12CCC(C)(C)C[C@H]1C1=CC[C@@H]3[C@@]4(C)CC[C@H](OC(C)=O)[C@@](C)(COC(C)=O)[C@@H]4CC[C@@]3(C)[C@]1(C)CC2 | 5.1 |  | 6.9 | > 10 | > 10 |  |  | 
C[C@@H]1O[C@@H](O[C@H]2[C@H](O[C@H]3CC[C@@]4(C)[C@@H](CC[C@]5(C)[C@@H]4CC=C4[C@@H]6CC(C)(C)CC[C@]6(C(=O)O)CC[C@]45C)[C@]3(C)CO)OC[C@H](O[C@@H]3O[C@H](CO)[C@@H](O)[C@H](O)[C@H]3O)[C@@H]2O)[C@H](O)[C@H](O)[C@H]1O [HEDERACOLCHISIDE A] |  |  |  |  |  | 6 |  | 
C[C@@H]1O[C@@H](O[C@H]2[C@H](O[C@H]3CC[C@@]4(C)[C@@H](CC[C@]5(C)[C@@H]4C[C@H](O)[C@]46OC(=O)[C@@]7(CCC(C)(C)C[C@H]74)CC[C@]65C)[C@]3(C)CO)OC[C@H](O[C@@H]3O[C@H](CO)[C@@H](O)[C@H](O)[C@H]3O)[C@@H]2O)[C@H](O)[C@H](O)[C@H]1O |  |  |  |  |  | > 10 | 308 | 
CC1(C)CC[C@]2(C(=O)O)CC[C@]3(C)C(=CC[C@@H]4[C@@]5(C)CC[C@H](O)[C@@](C)(CO)[C@@H]5CC[C@]43C)[C@@H]2C1 [HEDERAGENIN] | > 10 | > 10 | > 10 | > 10 | > 10 |  |  | 
CC1(C)CC[C@]2(C(=O)NCCCCCC(=O)O)CC[C@]3(C)C(=CC[C@@H]4[C@@]5(C)CC[C@H](O)[C@@](C)(CO)[C@@H]5CC[C@]43C)[C@@H]2C1 | > 10 | > 10 | > 10 | > 10 | > 10 |  |  | 
CC1(C)CC[C@]2(C(=O)NCCCC(=O)O)CC[C@]3(C)C(=CC[C@@H]4[C@@]5(C)CC[C@H](O)[C@@](C)(CO)[C@@H]5CC[C@]43C)[C@@H]2C1 | > 10 | > 10 | > 10 | > 10 | > 10 |  |  | 
CC(=O)OC[C@@]1(C)[C@@H]2CC[C@]3(C)[C@H](CC=C4[C@@H]5CC(C)(C)CC[C@]5(C(=O)O)CC[C@]43C)[C@@]2(C)CC[C@@H]1OC(C)=O | 6.2 | > 10 | 7.4 | 8.5 | > 10 |  |  | 
C[C@@H]1O[C@@H](O[C@H]2[C@H](O[C@H]3CC[C@@]4(C)[C@@H](CC[C@]5(C)[C@@H]4CC(=O)[C@]46OC(=O)[C@@]7(CCC(C)(C)C[C@H]74)CC[C@@]56C)[C@]3(C)CO)OC[C@H](O[C@@H]3O[C@H](CO)[C@@H](O)[C@H](O)[C@H]3O)[C@@H]2O)[C@H](O)[C@H](O)[C@H]1O |  |  |  |  |  | > 10 | 290 | 
